# Activity calls are given as the source filed them. The rule behind the calls is not given here.
# Columns and labels:
# RAW264.7 [1] = test: Antiinflammatory activity in mouse RAW264.7 cells assessed as inhibition of LPS-induced nitric oxide production; assay type: functional, cell-based
# In short: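 RAW 264.7 cells stimulated with 20 ng/mL LPS plus a range of compound concentrations; nitric oxide output measured. Data normalized so LPS + solvent = 100% and untreated cells = 0% activation; IC50 fitted from dose–response, points averaged over nine replicates (SD).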
# RAW264.7 [2] = test: Cytotoxicity against mouse RAW264.7 cells assessed as cell viability by WST1 assay; assay type: cell-based; details: read-out: LC50 (the source's name) (converted)
# In short: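 RAW 264.7 mouse macrophages were stimulated with 20 ng/mL LPS and given a range of compound concentrations, alongside the nitric oxide inhibition assay. Cell viability was measured at each tested concentration. LC50 was taken as the concentration giving 50% cell viability.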
# RAW264.7 [3] = test: Inhibition of IFNgamma-induced iNOS mRNA expression in mouse RAW264.7 cells at 1 to 50 uM after 16 hrs by RT-PCR analysis; assay type: functional
# [4] = biological target: T1, Nuclear factor NF-kappa-B complex (Homo sapiens) (UniProt Q00653+P19838+Q04206); test: Inhibition of LPS-induced NFkappaB activation in human HEK293T cells at 0.5 to 1 uM after 18 to 24 hrs by secreted embryonic alkaline phosphatase reporter gene assay; assay type: cell-based; details: HEK-293T
# T1 sequence (P19838 whole entry, looked up): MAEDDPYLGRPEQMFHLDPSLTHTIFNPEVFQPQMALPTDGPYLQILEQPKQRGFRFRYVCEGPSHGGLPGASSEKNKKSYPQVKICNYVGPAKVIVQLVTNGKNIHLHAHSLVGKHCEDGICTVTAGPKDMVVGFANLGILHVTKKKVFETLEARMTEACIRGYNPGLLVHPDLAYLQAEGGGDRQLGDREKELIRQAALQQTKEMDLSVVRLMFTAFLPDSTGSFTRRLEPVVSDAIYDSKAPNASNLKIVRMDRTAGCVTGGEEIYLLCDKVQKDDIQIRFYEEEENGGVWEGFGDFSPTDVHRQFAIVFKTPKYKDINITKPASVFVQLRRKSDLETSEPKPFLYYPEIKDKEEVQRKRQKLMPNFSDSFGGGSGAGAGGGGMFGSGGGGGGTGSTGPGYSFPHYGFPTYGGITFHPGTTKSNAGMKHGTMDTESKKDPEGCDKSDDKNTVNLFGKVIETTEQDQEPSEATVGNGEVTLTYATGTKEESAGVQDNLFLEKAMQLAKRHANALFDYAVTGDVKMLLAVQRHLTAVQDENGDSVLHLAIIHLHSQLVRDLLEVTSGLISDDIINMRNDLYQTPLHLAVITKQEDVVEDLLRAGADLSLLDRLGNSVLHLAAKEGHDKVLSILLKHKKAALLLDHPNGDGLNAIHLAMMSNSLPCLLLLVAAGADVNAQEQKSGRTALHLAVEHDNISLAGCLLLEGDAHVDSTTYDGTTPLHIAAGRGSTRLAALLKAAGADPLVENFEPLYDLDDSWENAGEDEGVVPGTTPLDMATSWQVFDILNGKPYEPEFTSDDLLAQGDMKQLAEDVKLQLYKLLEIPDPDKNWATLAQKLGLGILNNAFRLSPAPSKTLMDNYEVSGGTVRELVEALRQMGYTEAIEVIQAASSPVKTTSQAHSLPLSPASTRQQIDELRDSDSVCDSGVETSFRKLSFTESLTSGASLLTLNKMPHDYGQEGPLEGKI
# T1 sequence (Q00653 whole entry, looked up): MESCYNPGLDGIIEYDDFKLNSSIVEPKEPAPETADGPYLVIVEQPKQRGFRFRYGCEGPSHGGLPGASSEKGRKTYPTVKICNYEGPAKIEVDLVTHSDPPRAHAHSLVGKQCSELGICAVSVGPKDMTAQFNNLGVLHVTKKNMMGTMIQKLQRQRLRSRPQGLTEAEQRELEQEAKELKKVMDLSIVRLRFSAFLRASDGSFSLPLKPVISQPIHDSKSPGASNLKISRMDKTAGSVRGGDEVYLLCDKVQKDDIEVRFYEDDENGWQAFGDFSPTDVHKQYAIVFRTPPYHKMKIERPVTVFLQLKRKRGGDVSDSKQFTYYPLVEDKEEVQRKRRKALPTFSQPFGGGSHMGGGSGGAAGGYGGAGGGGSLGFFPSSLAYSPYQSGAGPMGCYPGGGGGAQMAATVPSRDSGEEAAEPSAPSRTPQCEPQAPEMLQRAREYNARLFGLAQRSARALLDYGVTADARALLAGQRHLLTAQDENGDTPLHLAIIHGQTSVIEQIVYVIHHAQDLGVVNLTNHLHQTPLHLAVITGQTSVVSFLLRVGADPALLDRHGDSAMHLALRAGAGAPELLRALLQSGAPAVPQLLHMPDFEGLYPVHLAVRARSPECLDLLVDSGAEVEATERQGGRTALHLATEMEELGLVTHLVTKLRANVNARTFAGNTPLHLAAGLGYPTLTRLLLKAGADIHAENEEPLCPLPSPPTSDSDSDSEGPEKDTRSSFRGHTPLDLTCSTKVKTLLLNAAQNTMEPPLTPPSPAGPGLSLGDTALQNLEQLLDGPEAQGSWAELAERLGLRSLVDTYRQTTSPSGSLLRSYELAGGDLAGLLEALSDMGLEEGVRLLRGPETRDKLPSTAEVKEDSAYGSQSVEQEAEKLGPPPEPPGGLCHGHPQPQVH
# T1 sequence (Q04206 whole entry, looked up): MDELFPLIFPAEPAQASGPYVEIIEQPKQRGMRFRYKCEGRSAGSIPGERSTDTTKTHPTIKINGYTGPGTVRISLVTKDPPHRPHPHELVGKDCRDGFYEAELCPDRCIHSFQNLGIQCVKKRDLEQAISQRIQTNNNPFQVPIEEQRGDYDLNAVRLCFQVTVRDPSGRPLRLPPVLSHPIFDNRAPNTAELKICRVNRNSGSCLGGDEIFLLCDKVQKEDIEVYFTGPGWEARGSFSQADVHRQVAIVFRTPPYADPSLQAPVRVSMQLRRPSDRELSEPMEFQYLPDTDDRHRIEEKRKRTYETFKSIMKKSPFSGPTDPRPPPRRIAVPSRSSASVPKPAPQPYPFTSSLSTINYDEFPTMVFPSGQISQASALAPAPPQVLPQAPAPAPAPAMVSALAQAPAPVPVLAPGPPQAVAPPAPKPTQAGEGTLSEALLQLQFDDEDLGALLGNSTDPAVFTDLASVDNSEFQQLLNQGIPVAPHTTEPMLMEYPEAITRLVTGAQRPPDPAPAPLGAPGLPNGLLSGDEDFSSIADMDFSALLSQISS
# In short: (§1)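 NF-κB activation monitored by secreted embryonic alkaline phosphatase reporter in HEK 293T cells stimulated via TLR4 or TLR3; compound tested at concentrations […].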
# RAW264.7 [5] = test: Antiinflammatory activity in mouse RAW264.7 cells assessed as inhibition of pam2CSK4-induced nitric oxide production; assay type: functional, cell-based
# In short: (§2)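 RAW 264.7 cells stimulated with Pam2CSK4 (TLR2/6 ligand) or Poly I:C (TLR3 ligand) with varying compound concentrations; NO production read out. Normalized to agonist + solvent (100%) versus untreated (0%); IC50 from dose–response curves, nine replicates averaged, SD shown.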
# RAW264.7 [6] = test: Cytotoxicity against mouse RAW264.7 cells assessed as cell viability up to 100 uM by WST1 assay; assay type: cell-based
# In short: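 Cell viability assay run on the compound-treated RAW 264.7 cultures at each tested concentration; LC50 taken as concentration giving 50% viability.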
# RAW264.7 [7] = test: Antiinflammatory activity in mouse RAW264.7 cells assessed as inhibition of poly I:C-induced nitric oxide production; assay type: functional, cell-based; in short: as §2
# RAW264.7 [8] = test: Inhibition of LPS-induced iNOS mRNA expression in mouse RAW264.7 cells after 20 hrs by RT-PCR analysis; assay type: functional, cell-based
# In short: (§3)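 RAW 264.7 cells incubated 20 h with 20 ng/mL LPS and varying compound concentrations; iNOS mRNA quantified by real-time PCR, ligand-induced cells set to fold change 1. Three biological replicates, each in technical duplicate; SD reported.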
# RAW264.7 [9] = test: Inhibition of LPS-induced iNOS protein expression in mouse RAW264.7 cells after 20 hrs by Western blot analysis; assay type: functional, cell-based
# In short: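 RAW 264.7 cells treated with LPS and varying compound concentrations; iNOS protein detected by Western blot using a pan-NOS antibody.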
# [10] = biological target: T1, Nuclear factor NF-kappa-B complex (Homo sapiens); test: Inhibition of poly I:C-induced NFkappaB activation in human HEK293T cells at 0.5 to 1 uM after 18 to 24 hrs by secreted embryonic alkaline phosphatase reporter gene assay; assay type: cell-based; details: HEK-293T; in short: as §1
# [11] = biological target: T1, Nuclear factor NF-kappa-B complex (Homo sapiens); test: Inhibition of TNFalpha-induced NFkappaB activation in human HEK293T cells at 0.5 to 1 uM after 18 to 24 hrs by secreted embryonic alkaline phosphatase reporter gene assay; assay type: cell-based; details: HEK-293T
# RAW264.7 [12] = test: Inhibition of TNFalpha production in mouse RAW264.7 cells at 0.5 to 1 uM by ELISA; assay type: functional, cell-based
# In short: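 TNF-α cytokine levels from compound-treated RAW 264.7 cells measured by commercial ELISA.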
# [13] = Inhibition of JAK/STAT signaling pathway in LPS-induced mouse RAW264.7 cells assessed as inhibition of IFNgamma-induced nitric oxide production; assay type: cell-based
# In short: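 JAK/STAT1 signalling activated in RAW 264.7 cells with 5 ng/mL IFN-γ alongside varying compound concentrations; NO production measured. Values normalized with ligand + solvent as 100% and untreated cells as 0%; IC50 derived from dose–response.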
# [14] = Inhibition of JAK/STAT signaling pathway in LPS-induced mouse RAW264.7 cells assessed as change in NOS2 mRNA expression by RT-PCR analysis relative to control; assay type: cell-based
# [15] = Inhibition of JAK/STAT signaling pathway in LPS-induced mouse RAW264.7 cells assessed as change in Cebpb mRNA expression by RT-PCR analysis relative to control; assay type: cell-based
# [16] = Inhibition of JAK/STAT signaling pathway in LPS-induced mouse RAW264.7 cells assessed as change in Gtp1 mRNA expression by RT-PCR analysis relative to control; assay type: cell-based
# RAW264.7 [17] = test: Inhibition of LPS-induced iNOS mRNA expression in mouse RAW264.7 cells at 10 to 100 uM after 20 hrs by RT-PCR analysis; assay type: functional; in short: as §3
# [18] = test system: RAW 264.7 cells (Mus musculus); test: Antiinflammatory activity in mouse RAW264.7 cells assessed as inhibition of LPS-induced nitric oxide production
Structure (SMILES),IC50 (RAW264.7 [1]),CC50 (RAW264.7 [2]),also measured
O=C(c1ccc(CN2C(=O)c3ccccc3S2(=O)=O)cc1)N1CCCCC1,50.6 µM,69.2 µM,–
O=C(c1ccc(Cn2oc3ccccc3c2=O)cc1)N1CCCCC1,16.8 µM,66.2 µM,–
CNC(=O)c1ccc(CN2C(=O)c3ccccc3S2(=O)=O)cc1,37.7 µM,> 100 µM,–
COC(=O)N(Cc1ccco1)C(=O)c1ccc(CN2C(=O)c3ccccc3S2(=O)=O)cc1,76 µM,> 100 µM,–
O=C(c1ccc(Cn2c(=O)c3ccccc3[s+]2[O-])cc1)N1CCCCC1 (centres undefined),49 µM,> 100 µM,–
CN(Cc1ccco1)C(=O)c1ccc(CN2C(=O)c3ccccc3S2(=O)=O)cc1,79.6 µM,> 100 µM,–
CC1=C(c2cc[n+]([O-])cc2)S(=O)(=O)N(Cc2ccc(C(=O)N3CCCCC3)cc2)C1=O,79.4 µM,> 100 µM,–
O=C(NCc1ccco1)c1ccc(CN2Cc3ccccc3S2(=O)=O)cc1,68.4 µM,> 100 µM,–
CC(C)(C)OC(=O)NC(=O)c1ccc(CN2C(=O)c3ccccc3S2(=O)=O)cc1,64.7 µM,> 100 µM,–
O=C(c1ccc(CN2C(=O)c3ccccc3C2=O)cc1)N1CCCCC1,> 100 µM,> 100 µM,–
O=C(c1ccc(CN2Cc3ccccc3S2(=O)=O)cc1)N1CCCCC1,44.3 µM,> 100 µM,–
CC(C)(C)OC(=O)N(Cc1ccco1)C(=O)c1ccc(Cn2oc3ccccc3c2=O)cc1,6.69 µM,> 100 µM,–
NC(=O)c1ccc(CN2C(=O)c3ccccc3S2(=O)=O)cc1,50.6 µM,> 100 µM,inhibition (INH) (RAW264.7 [3]): 50%
O=C(NCc1ccco1)c1ccc(CN2C(=O)c3ccccc3C2=O)cc1,56 µM,> 100 µM,–
O=C(c1ccc(CN2Cc3ccccc3C2=O)cc1)N1CCCCC1,21.9 µM,> 100 µM,–
CC(C)(C)OC(=O)N(Cc1ccco1)C(=O)c1ccc(Cn2sc3ccccc3c2=O)cc1,68 µM,> 100 µM,inhibition (INH) (RAW264.7 [3]): 50%
CC(C)(C)OC(=O)c1ccc(CN2C(=O)c3ccccc3S2(=O)=O)cc1,10.6 µM,> 100 µM,–
O=C(NCc1ccco1)c1ccc(Cn2c(=O)c3ccccc3[s+]2[O-])cc1 (centres undefined),23.3 µM,> 100 µM,–

Structure (SMILES),IC50 (RAW264.7 [1]),CC50 (RAW264.7 [2]),also measured
CC(C)(C)OC(=O)N(Cc1ccco1)C(=O)c1ccc(CN2C(=O)c3ccccc3C2=O)cc1,3.45 µM,> 100 µM,–
CC1=C(c2ccc(C)c(C)c2)S(=O)(=O)N(Cc2ccc(C(=O)N3CCCCC3)cc2)C1=O,16.5 µM,> 100 µM,–
CC(C)(C)OC(=O)N(Cc1ccco1)C(=O)c1ccc(Cn2c(=O)c3ccccc3[s+]2[O-])cc1 (centres undefined),68 µM,87.3 µM,–
CN(C(=O)OC(C)(C)C)C(=O)c1ccc(CN2C(=O)c3ccccc3S2(=O)=O)cc1,42 µM,> 100 µM,–
O=C(NCc1ccco1)c1ccc(Cn2oc3ccccc3c2=O)cc1,49.3 µM,> 100 µM,–
CC(C)(C)OC(=O)N(Cc1ccco1)C(=O)c1ccc(CN2Cc3ccccc3C2=O)cc1,51.8 µM,95.2 µM,–
O=C(c1ccc(Cn2sc3ccccc3c2=O)cc1)N1CCCCC1,5.38 µM,70.3 µM,–
CC(C)(C)OC(=O)N(Cc1ccco1)C(=O)c1ccc(CN2Cc3ccccc3S2(=O)=O)cc1,10.6 µM,> 100 µM,–
CC(C)(C)OC(=O)N(CCc1ccco1)C(=O)c1ccc(CN2C(=O)c3ccccc3S2(=O)=O)cc1,48.6 µM,> 100 µM,–
CC(=O)N(Cc1ccco1)C(=O)c1ccc(CN2C(=O)c3ccccc3S2(=O)=O)cc1,42.6 µM,> 100 µM,–
O=C(O)c1ccc(CN2C(=O)c3ccccc3S2(=O)=O)cc1,74.7 µM,> 100 µM,–
O=C(NCc1ccco1)c1ccc(CN2Cc3ccccc3C2=O)cc1,49.7 µM,> 100 µM,–
O=C(NCc1ccco1)c1ccc(CN2C(=O)c3ccccc3S2(=O)=O)cc1,24.3 µM,> 100 µM,–
CC(C)(C)OC(=O)N(Cc1ccco1)C(=O)c1ccc(CN2C(=O)c3ccccc3S2(=O)=O)cc1,2.61 µM,> 100 µM,inhibition [4]: inactive; inhibition (RAW264.7 [1]): Dose-dependent effect; IC50 (RAW264.7 [5]): 1690 nM; inhibition (RAW264.7 [5]): Dose-dependent effect; Activity (RAW264.7 [6]): Non-toxic; IC50 (RAW264.7 [7]): 10.9 µM; inhibition (RAW264.7 [7]): Dose-dependent effect; inhibition (RAW264.7 [8]): Dose-dependent effect; inhibition (RAW264.7 [9]): Dose-dependent effect; inhibition (INH) (RAW264.7 [3]): >70%; inhibition [10]: inactive; inhibition [11]: inactive; inhibition (RAW264.7 [12]): inactive; IC50 [13]: 7.88 µM; inhibition [13]: Dose-dependent effect; Activity [14]: Active; Activity [15]: Active; Activity [16]: Active; inhibition (INH) (RAW264.7 [17]): <=67%; IC50 [18]: 9.61 µM
CC(C)(C)OC(=O)N(C(=O)OC(C)(C)C)C(=O)c1ccc(CN2C(=O)c3ccccc3S2(=O)=O)cc1,33.4 µM,> 100 µM,–
O=C(NCCc1ccco1)c1ccc(CN2C(=O)c3ccccc3S2(=O)=O)cc1,76.6 µM,> 100 µM,–
O=C(NCc1ccco1)c1ccc(Cn2sc3ccccc3c2=O)cc1,19.8 µM,> 100 µM,–
CC1=C(c2ccc3ccccc3c2)S(=O)(=O)N(Cc2ccc(C(=O)N3CCCCC3)cc2)C1=O,9.61 µM,47.9 µM,–

# — ChEMBL document CHEMBL3351672, “Saccharin derivatives as inhibitors of interferon-mediated inflammation” (J Med Chem, 2014)
